In article PMC11393732 (RSC Medicinal Chemistry, 2024):
pIC50: −log10 of the molar value.

Experiments:
[1] = Hepatic metabolism S9 fraction incubation, human
[2] = Hepatic metabolism S9 fraction incubation, rat
[3] = molecular target: T1, KDM3B (Homo sapiens, UniProt Q7LBC6); test: Western blot KDM3B degradation in SW480 cells; format: cell-based
Summary of the method: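 SW480 cells exposed to test compound for 16 h, then total lysates protein-normalised and run on SDS-PAGE. Semi-dry transfer to PVDF, 1 h block in 5% milk. Primary antibody overnight at 4 °C in 1% milk, secondary 1 h at RT, TBST washes, α-tubulin as loading control. Rescue arms co-treated with MLN4924 (1 μM) or pomalidomide (100 μM). Test compound at 0.1 μM for the KDM3A blot and 1 μM for the KDM3B blot.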

[4] = molecular target: T2, KDM3A (Homo sapiens, UniProt Q9Y4C1); test: Western blot KDM3A degradation in HCP-1 cells; format: cell-based
T2 sequence (Q9Y4C1 1-1321): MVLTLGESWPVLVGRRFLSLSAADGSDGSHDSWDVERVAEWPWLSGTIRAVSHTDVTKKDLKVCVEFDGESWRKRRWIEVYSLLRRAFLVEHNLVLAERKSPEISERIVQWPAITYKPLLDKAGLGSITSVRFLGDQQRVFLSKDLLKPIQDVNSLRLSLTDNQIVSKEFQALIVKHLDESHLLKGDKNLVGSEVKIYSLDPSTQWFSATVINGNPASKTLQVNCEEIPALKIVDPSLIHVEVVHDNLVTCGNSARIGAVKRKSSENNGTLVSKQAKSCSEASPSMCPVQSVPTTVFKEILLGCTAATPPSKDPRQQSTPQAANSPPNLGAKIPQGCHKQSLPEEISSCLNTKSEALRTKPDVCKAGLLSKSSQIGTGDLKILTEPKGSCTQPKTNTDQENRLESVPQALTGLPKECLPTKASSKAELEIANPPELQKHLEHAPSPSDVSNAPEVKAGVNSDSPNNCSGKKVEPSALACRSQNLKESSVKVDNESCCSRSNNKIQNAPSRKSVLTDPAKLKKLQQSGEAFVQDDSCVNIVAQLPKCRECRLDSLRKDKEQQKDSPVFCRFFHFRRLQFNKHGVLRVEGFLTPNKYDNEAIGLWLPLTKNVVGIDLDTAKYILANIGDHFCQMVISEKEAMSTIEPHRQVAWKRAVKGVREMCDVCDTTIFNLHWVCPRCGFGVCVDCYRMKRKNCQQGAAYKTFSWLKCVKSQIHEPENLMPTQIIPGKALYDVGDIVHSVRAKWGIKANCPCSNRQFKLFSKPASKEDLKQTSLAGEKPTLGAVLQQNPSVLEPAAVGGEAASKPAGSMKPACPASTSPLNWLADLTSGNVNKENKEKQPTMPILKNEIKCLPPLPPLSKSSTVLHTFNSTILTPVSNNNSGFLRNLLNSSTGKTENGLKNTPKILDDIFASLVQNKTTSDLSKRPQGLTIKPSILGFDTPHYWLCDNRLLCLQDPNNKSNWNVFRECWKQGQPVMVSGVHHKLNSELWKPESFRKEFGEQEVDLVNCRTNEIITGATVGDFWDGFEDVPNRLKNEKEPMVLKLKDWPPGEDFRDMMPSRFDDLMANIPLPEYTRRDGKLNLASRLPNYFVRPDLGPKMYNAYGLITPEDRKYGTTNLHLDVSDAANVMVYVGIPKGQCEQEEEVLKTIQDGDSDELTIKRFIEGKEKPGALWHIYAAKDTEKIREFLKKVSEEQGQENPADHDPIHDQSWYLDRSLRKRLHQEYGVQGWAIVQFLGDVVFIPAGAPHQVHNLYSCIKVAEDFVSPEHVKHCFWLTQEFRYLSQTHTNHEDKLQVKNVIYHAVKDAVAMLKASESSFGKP

[5] = molecular target: hERG potassium channel (Homo sapiens, UniProt Q12809); test: hERG automated patch-clamp assay; format: cell-based
Chain of hERG potassium channel (Q12809 whole entry): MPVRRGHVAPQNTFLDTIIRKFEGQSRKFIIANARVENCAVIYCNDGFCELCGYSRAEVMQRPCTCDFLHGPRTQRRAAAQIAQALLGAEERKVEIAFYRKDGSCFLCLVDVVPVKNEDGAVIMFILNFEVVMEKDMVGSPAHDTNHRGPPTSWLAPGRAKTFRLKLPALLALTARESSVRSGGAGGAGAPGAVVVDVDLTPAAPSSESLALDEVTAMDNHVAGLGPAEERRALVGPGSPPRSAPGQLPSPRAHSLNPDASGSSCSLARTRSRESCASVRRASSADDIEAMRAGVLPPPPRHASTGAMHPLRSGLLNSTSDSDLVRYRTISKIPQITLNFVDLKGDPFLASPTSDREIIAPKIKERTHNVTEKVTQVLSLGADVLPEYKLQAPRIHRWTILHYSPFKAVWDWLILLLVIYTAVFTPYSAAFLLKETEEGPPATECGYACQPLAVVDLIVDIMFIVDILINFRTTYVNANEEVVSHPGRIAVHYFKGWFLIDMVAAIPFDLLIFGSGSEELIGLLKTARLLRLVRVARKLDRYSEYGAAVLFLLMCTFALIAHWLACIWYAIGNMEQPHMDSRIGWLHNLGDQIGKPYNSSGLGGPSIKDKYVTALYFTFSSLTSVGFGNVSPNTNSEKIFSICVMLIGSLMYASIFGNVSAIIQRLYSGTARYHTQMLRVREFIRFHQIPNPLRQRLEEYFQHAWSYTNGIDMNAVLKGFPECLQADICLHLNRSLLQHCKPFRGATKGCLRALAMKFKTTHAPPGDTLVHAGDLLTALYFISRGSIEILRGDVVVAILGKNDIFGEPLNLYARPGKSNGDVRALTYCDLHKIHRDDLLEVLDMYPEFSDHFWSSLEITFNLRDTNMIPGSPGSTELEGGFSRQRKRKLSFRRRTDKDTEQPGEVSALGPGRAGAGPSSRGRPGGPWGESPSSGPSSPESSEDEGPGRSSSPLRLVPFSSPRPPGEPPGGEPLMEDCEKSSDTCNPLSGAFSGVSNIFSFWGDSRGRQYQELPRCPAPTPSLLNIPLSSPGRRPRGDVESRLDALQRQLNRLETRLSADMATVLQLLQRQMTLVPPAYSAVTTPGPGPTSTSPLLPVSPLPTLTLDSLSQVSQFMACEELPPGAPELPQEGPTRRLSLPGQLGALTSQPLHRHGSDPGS
Summary of the method: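 hERG-expressing CHO-K1 cells were plated at least 24 h beforehand and recorded by whole-cell patch clamp at about RT with 0.1% Pluronic F-68. Holding −80 mV; 500 ms step to −40 mV for leak subtraction; 500 ms step to +40 mV, then 100 ms ramp to −80 mV for tail current, every 8 s. Block = mean tail amplitude over the last 15 s with test compound ÷ control.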

[6] = test system: ALDH^high-HCP-1 CSCs; test: Tumor sphere formation assay HCP-1; format: cell-based, human; settings: 2 weeks
Summary of the method: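 Trypsinised cells passed through a 40 μm strainer and stained with ALDEFLUOR. ALDHHigh cells sorted by FACS, with DEAB-treated cells as gating control. Plated at 1000 cells/well on ultra-low attachment in serum-free MEBM containing 2% B27, 20 ng mL−1 EGF, 10 ng mL−1 FGF, 1 ng mL−1 hydrocortisone, 5 μg mL−1 insulin and 100 μM β-mercaptoethanol. Dosed 1 h after plating; medium renewed at 1 week. Spheres >40 μm counted at 2 weeks for ED50.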

[7] = molecular target: GSPT1 (Homo sapiens, UniProt P15170); test: Western blot neo-substrate GSPT1 degradation in SW480 cells; format: cell-based; settings: 16 hours
Chain of GSPT1 (Q16531 whole entry): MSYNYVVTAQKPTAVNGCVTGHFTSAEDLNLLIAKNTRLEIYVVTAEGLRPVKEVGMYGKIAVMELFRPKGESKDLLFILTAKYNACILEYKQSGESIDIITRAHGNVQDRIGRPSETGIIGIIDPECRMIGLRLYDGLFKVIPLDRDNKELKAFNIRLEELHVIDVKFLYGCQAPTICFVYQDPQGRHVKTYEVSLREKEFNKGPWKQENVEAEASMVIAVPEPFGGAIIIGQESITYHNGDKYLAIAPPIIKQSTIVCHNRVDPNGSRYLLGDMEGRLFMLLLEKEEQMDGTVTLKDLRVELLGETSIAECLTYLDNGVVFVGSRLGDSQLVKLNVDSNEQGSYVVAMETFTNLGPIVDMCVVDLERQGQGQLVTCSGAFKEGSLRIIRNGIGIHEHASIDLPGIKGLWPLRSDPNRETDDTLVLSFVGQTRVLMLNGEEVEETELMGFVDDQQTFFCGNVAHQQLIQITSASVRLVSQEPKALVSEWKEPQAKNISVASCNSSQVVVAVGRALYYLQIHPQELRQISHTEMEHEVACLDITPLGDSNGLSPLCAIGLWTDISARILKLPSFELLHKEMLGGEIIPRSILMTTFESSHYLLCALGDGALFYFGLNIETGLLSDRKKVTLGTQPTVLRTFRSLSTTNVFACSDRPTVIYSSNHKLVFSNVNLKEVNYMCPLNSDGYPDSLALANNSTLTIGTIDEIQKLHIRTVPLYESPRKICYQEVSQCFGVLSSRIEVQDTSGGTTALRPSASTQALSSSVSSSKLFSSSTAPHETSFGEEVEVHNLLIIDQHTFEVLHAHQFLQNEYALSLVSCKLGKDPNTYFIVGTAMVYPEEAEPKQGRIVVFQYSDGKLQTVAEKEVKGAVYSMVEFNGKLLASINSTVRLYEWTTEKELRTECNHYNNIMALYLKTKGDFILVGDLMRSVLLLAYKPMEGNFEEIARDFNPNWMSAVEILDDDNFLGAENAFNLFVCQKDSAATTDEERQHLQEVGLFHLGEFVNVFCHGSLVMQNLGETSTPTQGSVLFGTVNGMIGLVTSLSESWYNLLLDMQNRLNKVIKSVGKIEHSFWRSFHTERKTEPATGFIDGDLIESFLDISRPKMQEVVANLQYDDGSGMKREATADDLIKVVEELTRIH
Chain of GSPT1 (Q96SW2 whole entry, further chain): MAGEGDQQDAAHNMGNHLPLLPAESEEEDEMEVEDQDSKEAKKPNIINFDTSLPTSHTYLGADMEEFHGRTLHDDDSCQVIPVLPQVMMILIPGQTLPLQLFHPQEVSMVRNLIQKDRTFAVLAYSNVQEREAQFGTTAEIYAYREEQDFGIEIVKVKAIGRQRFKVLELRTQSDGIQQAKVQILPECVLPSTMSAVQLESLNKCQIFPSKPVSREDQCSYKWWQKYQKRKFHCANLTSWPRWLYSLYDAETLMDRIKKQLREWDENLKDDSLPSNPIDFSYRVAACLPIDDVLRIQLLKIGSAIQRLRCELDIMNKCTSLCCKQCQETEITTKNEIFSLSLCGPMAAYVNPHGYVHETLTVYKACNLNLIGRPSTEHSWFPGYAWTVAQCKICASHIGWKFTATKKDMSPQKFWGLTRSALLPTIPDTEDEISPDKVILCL
Chain of GSPT1 (P15170 whole entry): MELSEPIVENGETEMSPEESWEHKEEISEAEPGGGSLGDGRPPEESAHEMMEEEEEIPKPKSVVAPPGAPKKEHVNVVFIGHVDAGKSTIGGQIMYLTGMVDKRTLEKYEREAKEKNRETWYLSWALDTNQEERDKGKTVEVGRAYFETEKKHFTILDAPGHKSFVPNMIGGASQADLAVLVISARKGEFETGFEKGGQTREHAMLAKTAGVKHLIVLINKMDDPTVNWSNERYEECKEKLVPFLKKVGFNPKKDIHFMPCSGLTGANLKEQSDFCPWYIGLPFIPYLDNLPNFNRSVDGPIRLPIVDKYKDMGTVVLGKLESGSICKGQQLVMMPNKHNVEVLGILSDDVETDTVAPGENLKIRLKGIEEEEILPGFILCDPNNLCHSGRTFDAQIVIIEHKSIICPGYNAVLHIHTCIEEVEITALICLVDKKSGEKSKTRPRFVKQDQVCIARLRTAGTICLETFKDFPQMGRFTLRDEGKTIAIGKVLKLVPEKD

[8] = molecular target: T2, KDM3A; test: IHC of HCP-1 xenograft tumors, KDM3A; format: in vivo, mice
Summary of the method: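 Tumours came from ALDHHigh HCP-1 xenografts in NSG mice given test compound IP (3, 10 or 35 mg kg−1) for 16 days. Paraffin sections were deparaffinised and rehydrated, then antigen-unmasked. Peroxidase blocked; sections blocked 1 h in 10% goat serum. Primary antibody overnight at 4 °C, biotinylated secondary 30 min at RT, avidin–biotin peroxidase detection, hematoxylin counterstain.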

[9] = molecular target: T1, KDM3B; test: IHC of HCP-1 xenograft tumors, KDM3B; format: in vivo, mice; settings: HCP-1 xenograft tumor tissues
[10] = test system: Wnt target genes in SW480 cells; test: RT-qPCR of Wnt target gene expression in SW480; format: cell-based, human
Summary of the method: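 Cells in 6-well plates exposed to test compound for 16 h. Total RNA extracted; 1 μg reverse-transcribed with M-MuLV and random hexamers. SYBR Green qPCR for the named genes, quantified by 2ΔΔct against tubulin. Mean ± SD; unpaired two-tailed Student's t-test.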

[11] = 0.1 μM, plus glutathione, UDPGA, PAPS, 37 °C

T1 sequence (Q7LBC6 whole entry): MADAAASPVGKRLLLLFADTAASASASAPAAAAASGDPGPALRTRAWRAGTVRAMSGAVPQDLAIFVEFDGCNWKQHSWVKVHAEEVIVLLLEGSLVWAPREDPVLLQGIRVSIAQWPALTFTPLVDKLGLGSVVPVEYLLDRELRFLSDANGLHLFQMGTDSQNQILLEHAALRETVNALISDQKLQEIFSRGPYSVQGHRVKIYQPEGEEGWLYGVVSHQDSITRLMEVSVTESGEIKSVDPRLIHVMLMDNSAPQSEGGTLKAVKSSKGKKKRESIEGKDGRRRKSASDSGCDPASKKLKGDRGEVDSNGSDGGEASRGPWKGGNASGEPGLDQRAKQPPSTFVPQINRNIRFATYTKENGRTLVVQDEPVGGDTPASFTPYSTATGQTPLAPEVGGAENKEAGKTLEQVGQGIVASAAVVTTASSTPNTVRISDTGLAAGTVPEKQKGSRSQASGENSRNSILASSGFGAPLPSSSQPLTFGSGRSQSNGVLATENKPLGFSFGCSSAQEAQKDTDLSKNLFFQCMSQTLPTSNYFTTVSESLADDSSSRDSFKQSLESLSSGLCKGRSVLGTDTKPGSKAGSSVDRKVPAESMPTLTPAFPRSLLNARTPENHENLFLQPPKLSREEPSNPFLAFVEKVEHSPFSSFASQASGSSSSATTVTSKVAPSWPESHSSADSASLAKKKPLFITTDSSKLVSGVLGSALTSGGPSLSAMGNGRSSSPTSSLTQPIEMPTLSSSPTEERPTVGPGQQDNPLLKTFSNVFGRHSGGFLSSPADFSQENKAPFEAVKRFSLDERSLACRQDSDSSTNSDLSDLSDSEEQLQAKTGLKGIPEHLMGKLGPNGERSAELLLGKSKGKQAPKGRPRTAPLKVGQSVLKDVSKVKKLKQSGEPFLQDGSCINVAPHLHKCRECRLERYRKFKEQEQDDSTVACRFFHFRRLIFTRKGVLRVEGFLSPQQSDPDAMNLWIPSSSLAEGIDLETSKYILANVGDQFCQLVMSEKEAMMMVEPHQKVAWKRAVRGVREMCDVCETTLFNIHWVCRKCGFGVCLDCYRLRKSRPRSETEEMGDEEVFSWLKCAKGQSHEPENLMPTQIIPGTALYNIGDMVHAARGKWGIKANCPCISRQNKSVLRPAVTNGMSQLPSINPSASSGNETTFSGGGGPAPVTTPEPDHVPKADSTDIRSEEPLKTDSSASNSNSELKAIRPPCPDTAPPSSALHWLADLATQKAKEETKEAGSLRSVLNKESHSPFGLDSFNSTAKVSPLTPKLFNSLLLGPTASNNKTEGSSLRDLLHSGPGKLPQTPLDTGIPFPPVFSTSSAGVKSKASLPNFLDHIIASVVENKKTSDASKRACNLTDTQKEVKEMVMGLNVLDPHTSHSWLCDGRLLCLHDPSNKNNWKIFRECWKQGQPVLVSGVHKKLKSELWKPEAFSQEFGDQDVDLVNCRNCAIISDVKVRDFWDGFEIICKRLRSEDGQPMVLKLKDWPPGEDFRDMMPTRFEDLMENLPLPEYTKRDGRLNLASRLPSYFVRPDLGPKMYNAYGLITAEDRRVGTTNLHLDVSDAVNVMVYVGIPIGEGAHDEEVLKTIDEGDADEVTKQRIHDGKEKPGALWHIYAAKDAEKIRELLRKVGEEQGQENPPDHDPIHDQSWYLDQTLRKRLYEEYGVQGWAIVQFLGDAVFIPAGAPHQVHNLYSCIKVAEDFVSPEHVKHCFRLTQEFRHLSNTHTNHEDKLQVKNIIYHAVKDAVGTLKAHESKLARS

O=C1CCC(N2C(=O)c3cccc(NCCOCCOCCOCCOCCNC(=O)c4ccc(O)c5ncccc45)c3C2=O)C(=O)N1 (stereo not shown) [Compound 4, N-(14-((2-(2,6-Dioxopiperidin-3-yl)-1,3-dioxoisoindolin-4-yl)amino)-3,6,9,12-tetraoxatetradecyl)-8-hydroxyquinoline-5-carboxamide]
CLint Human (liver, S9) [1, 11]: 41.6 µL/min/mg | t 1/2 Human (liver, S9) [1, 11]: 16.7 min | clearance classification, human ([1]; CLint classification bands): moderate clearance | half-life at 0.1 μM ([1]; human, s9, t 1/2 Human (liver, S9), 0.1 μM, plus glutathione, UDPGA, PAPS, 37 °C): 16 min | CLint Rat (liver, S9) [2, 11]: 34.5 µL/min/mg | t 1/2 Rat (liver, S9) [2, 11]: 20.1 min | clearance classification, rat ([2]; CLint classification bands): moderate clearance | half-life at 0.1 μM ([2]; rat, s9, t 1/2 Rat (liver, S9), 0.1 μM, plus glutathione, UDPGA, PAPS, 37 °C): 20 min | Dmax ([3]; SW480, read-out: Dmax KDM3B): 88.5% | KDM3B degradation with MLN4924 co-treatment ([3]; SW480, MLN4924 1 μM, compound 4 1 μM): could be restored by MLN4924 | KDM3B degradation with pomalidomide or IOX1 co-treatment ([3]; SW480, pomalidomide 100 μM, compound 4 1 μM): could also be suppressed by either pomalidomide or IOX1 | KDM3B degradation (western blot) ([3]; SW480 cells, 16 hours): degrades both KDM3A and KDM3B at nanomolar concentrations | DC50 ([3]; read-out: DC50 KDMB, SW480 cells, 16 hours): 173 nM | KDM3A degradation [4]: potently induce KDM3A and KDM3B degradation | pIC50 [5]: < 4.52 | ED50 HCP-1 (tumor sphere formation) [6]: 280 nM | GSPT1 degradation [7]: did not induce | KDM3A level (IHC) at high dose ([8]; 35 mg kg^−1): slight upregulation of KDM3A | KDM3A degradation in vivo (IHC) ([8]; HCP-1 xenograft tumor tissues): confirmed the PROTAC-induced KDM3A and KDM3B degradation in vivo | KDM3B degradation in vivo (IHC) [9]: confirmed the PROTAC-induced KDM3A and KDM3B degradation in vivo | suppression of Wnt target gene expression (AXIN2, DKK1, CCND1) ([10]; SW480, 50 μM, 16-hour treatment, in most cases): ≥ 50% | expression of colorectal CSC signature genes (ASCL2, RNF43, ZNRF3, LGR5) ([10]; SW480, 16 hours): strongly inhibited
